Test results published in ChEMBL document CHEMBL1944597, “Synthesis and evaluation of non-basic inhibitors of urokinase-type plasminogen activator (uPA)” (Bioorg Med Chem, 2012).

Columns and labels:
[1] = target: T1, Urokinase-type plasminogen activator (Homo sapiens, UniProt P00749); assay: Inhibition of human uPA using pyroGlu-Gly-Arg-p-NA.HCl as substrate preincubated for 15 mins prior substrate addition measured for 10 mins by spectrophotometry
Plasminogen = Plasminogen (Homo sapiens, UniProt P00747); assay: Inhibition of human plasma plasmin using pyroGlu-Pro-Arg-p-NA.HCl as substrate preincubated for 15 mins prior substrate addition measured for 10 mins by spectrophotometry
Summary of the method: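 Plasmin from human plasma, about 5 mU, in Tris buffer pH 7.4, preincubated 15 min at 37 °C with inhibitor (0–250 µM final, DMSO stocks). […] Initial rate was read at 405 nm (0–0.25 AU within 10 min) at 37 °C. Assays ran in duplicate, and IC50 was the concentration halving activity.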

[2] = target: Tissue-type plasminogen activator (Homo sapiens, UniProt P00750); assay: Inhibition of recombinant tPA using H-D-Ile-Pro-Arg-pNA.2HCl as substrate preincubated for 15 mins prior substrate addition measured for 10 mins by spectrophotometry
Summary of the method: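 Recombinant tPA, about 5 mU, in Tris buffer pH 8.3, with inhibitor at 0–250 µM final from DMSO stocks, preincubated 15 min at 37 °C. […] Initial rate came from 405 nm absorbance (0–0.25 AU, 10 min) at 37 °C, measured in duplicate. IC50 was the inhibitor level reducing activity to 50%.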

Prothrombin = Prothrombin (Homo sapiens, UniProt P00734); assay: Inhibition of human plasma thrombin using pyroGlu-Pro-Arg-p-NA.HCl as substrate preincubated for 15 mins prior substrate addition measured for 10 mins by spectrophotometry
Summary of the method: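 Human plasma thrombin (about 5 mU) in Tris pH 8.3 was given a 15-min 37 °C preincubation with inhibitor at 0–250 µM final, from DMSO stocks. […] Absorbance at 405 nm gave the initial rate over 0–0.25 AU in 10 min, at 37 °C, in duplicate. IC50 was taken as 50% activity loss.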

[3] = target: T1, Urokinase-type plasminogen activator; assay: Competitive inhibition of human uPA using pyroGlu-Gly-Arg-p-NA.HCl as substrate preincubated for 15 mins prior substrate addition measured for 10 mins by spectrophotometry
Summary of the method: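 Human uPA (about 1 mU) in 50 mM Tris pH 8.8 at 37 °C. […] Initial rate taken over 0–0.25 absorbance units in 10 min. Duplicates; IC50 is the concentration giving 50% activity.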

[4] = target: T1, Urokinase-type plasminogen activator; assay: Non-competitive inhibition of human uPA using pyroGlu-Gly-Arg-p-NA.HCl as substrate preincubated for 15 mins prior substrate addition measured for 10 mins by spectrophotometry

Tissue-type plasminogen activator, sequence (P00750 whole entry): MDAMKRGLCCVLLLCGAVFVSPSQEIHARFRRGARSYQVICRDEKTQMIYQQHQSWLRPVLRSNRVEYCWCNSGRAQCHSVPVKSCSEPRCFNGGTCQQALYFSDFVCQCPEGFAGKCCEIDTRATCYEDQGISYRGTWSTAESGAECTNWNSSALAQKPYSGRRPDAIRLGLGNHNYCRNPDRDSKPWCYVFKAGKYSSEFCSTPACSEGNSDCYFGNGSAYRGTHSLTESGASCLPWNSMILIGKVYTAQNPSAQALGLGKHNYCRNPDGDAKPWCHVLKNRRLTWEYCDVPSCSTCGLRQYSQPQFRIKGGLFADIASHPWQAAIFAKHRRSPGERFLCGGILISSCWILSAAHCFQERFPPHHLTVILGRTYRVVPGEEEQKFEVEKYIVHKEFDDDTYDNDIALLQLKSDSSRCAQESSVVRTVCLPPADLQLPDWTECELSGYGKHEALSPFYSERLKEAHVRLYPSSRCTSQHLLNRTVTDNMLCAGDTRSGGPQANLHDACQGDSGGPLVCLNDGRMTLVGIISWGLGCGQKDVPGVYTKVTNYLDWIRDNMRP
Plasminogen, sequence (P00747 97-580 limits assumed): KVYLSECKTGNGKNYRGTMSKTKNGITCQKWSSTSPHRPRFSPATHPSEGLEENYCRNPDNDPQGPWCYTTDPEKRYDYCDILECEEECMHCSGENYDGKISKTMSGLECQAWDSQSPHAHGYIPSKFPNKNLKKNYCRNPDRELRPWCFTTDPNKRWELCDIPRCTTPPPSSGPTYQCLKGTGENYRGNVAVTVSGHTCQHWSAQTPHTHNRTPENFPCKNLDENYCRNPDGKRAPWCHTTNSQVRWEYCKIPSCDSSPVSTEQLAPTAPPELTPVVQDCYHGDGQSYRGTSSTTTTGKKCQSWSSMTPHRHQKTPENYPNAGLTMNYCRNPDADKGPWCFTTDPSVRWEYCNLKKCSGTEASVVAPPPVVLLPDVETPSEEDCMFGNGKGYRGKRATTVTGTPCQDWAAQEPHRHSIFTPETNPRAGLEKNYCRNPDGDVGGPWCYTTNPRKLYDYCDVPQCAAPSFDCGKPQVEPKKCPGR
Plasminogen, sequence (P00747 581-810 limits assumed): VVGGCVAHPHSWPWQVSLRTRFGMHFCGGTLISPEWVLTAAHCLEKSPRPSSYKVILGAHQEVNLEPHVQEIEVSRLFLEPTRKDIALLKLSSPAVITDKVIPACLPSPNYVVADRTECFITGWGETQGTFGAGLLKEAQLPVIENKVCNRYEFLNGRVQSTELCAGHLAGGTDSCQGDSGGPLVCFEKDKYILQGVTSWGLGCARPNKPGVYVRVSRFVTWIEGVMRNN

Structure (SMILES)	IC50 [1] [µM]	other results
N=C(N)c1ccc2cc(C(=O)Nc3ccccc3)ccc2c1	13	IC50 (Plasminogen): 22 µM; IC50 [2]: 125 µM; IC50 (Prothrombin): 56 µM; Ki [3]: 1.9 µM
CCOC(=O)N1CCN(C(=O)[C@H](Cc2cccc(C(=N)N)c2)NS(=O)(=O)c2c(C(C)C)cc(C(C)C)cc2C(C)C)CC1	–	Ki [2]: 4.9 µM
COc1cc(NC(=O)c2ccc3cc(C(=N)N)ccc3c2)cc(OC)c1	2.6	IC50 (Plasminogen): 13 µM; IC50 [2]: > 62 µM; IC50 (Prothrombin): > 62 µM
C[C@H](NC(=O)[C@@H](CO)NS(=O)(=O)Cc1ccccc1)C(=O)NCc1ccc(C(=N)N)cc1	–	Ki [2]: 7.4 µM; Ki (Prothrombin): 0.1 µM
COc1ccc2cc(S(=O)(=O)Nc3ccc(-c4cccc(C(F)(F)F)c4)cc3)ccc2c1	4.1	IC50 [2]: 13 µM
N=C(N)c1ccc(/C=C2/N=C(c3ccccc3)OC2=O)cc1	0.2	IC50 (Plasminogen): > 100 µM; IC50 [2]: > 100 µM; IC50 (Prothrombin): > 100 µM
N#Cc1ccc2cc(C(=O)Nc3ccccc3)ccc2c1	> 62	–
O=C(Nc1ccccc1)c1ccc2ccccc2c1	> 62	–
O=C(Nc1ccccc1)c1ccc2cc(Br)ccc2c1	> 62	–
Nc1ccc2cc(C(=O)Nc3ccccc3)ccc2c1	> 62	–
COc1ccc2cc(C(=O)Nc3ccccc3)ccc2c1	> 62	–
COC(=O)c1ccc2cc(C(=O)Nc3ccccc3)ccc2c1	> 62	–
O=C(O)c1ccc2cc(C(=O)Nc3ccccc3)ccc2c1	> 62	–
NC(=O)c1ccc2cc(C(=O)Nc3ccccc3)ccc2c1	–	IC50 [4]: 15 µM
COc1cc(NC(=O)c2ccc3cc(C(N)=O)ccc3c2)cc(OC)c1	30	–
NCc1ccc(NC(=O)c2ccc3cc(C(N)=O)ccc3c2)cc1	45	–
COC(=O)c1cccc(-c2ccc(NC(=O)c3ccc4ccccc4c3)cc2)c1	16	–
COc1cccc(-c2ccc(NC(=O)c3ccc4ccccc4c3)cc2)c1	9.8	–
COC(=O)c1cccc(-c2ccc(NC(=O)c3ccc4cc(C(N)=O)ccc4c3)cc2)c1	3.6	IC50 (Plasminogen): > 125 µM; IC50 [2]: 11 µM; IC50 (Prothrombin): > 125 µM
COc1cccc(-c2ccc(NC(=O)c3ccc4cc(C(N)=O)ccc4c3)cc2)c1	2.9	IC50 (Plasminogen): 12 µM; IC50 [2]: 5.7 µM; IC50 (Prothrombin): > 62 µM
NC(=O)c1ccc2cc(C(=O)Nc3ccc(-c4cccc(C(F)(F)F)c4)cc3)ccc2c1	–	IC50 (Plasminogen): 6.3 µM; IC50 [2]: 3.4 µM; IC50 (Prothrombin): > 62 µM; IC50 [4]: 2.4 µM
NC(=O)c1ccc2cc(C(=O)Nc3ccc(-c4cccc(Cl)c4)cc3)ccc2c1	8.1	–
COc1ccc(-c2ccc(NC(=O)c3ccc4cc(C(N)=O)ccc4c3)cc2OC)cc1	6.4	IC50 [2]: 9.7 µM
COC(=O)c1cccc(-c2ccc(NC(=O)c3ccc4cc(C(=O)OC)ccc4c3)cc2)c1	14	–
COc1cccc(-c2ccc(NC(=O)c3ccc4cc(C#N)ccc4c3)cc2)c1	20	–
COC(=O)c1cccc(-c2ccc(NC(=O)c3ccc4cc(C#N)ccc4c3)cc2)c1	9	–
N#Cc1ccc2cc(C(=O)Nc3ccc(-c4cccc(C(=O)O)c4)cc3)ccc2c1	> 250	–

Structure (SMILES)	IC50 [1] [µM]	other results
COC(=O)c1cccc(-c2ccc(NC(=O)c3ccc4cc(OC)ccc4c3)cc2)c1	4	IC50 (Plasminogen): 4 µM; IC50 [2]: 8.4 µM; IC50 (Prothrombin): > 62 µM
COc1cccc(-c2ccc(NC(=O)c3ccc4cc(OC)ccc4c3)cc2)c1	4	IC50 (Plasminogen): 20 µM; IC50 [2]: 21 µM; IC50 (Prothrombin): > 62 µM
COc1ccc2cc(C(=O)Nc3ccc(-c4cccc([N+](=O)[O-])c4)cc3)ccc2c1	2.6	IC50 (Plasminogen): 31 µM; IC50 [2]: 8.6 µM; IC50 (Prothrombin): > 62 µM
COc1ccc2cc(C(=O)Nc3ccc(-c4cccc(C(F)(F)F)c4)cc3)ccc2c1	–	IC50 (Plasminogen): 6.5 µM; IC50 [2]: 5.3 µM; IC50 (Prothrombin): > 62 µM; IC50 [4]: 2.1 µM
COc1ccc(-c2ccc(NC(=O)c3ccc4cc(OC)ccc4c3)cc2)cc1	12	–
COc1ccc2cc(C(=O)Nc3ccc(-c4ccc(OC)c(OC)c4)cc3)ccc2c1	31	–
COc1ccc(-c2ccc(NC(=O)c3ccc4cc(OC)ccc4c3)cc2OC)cc1	> 31	–
COC(=O)c1cccc(-c2ccc(NC(=O)c3ccc4cc(Cl)ccc4c3)cc2)c1	7	–
COC(=O)c1cccc(-c2ccc(NC(=O)c3ccc4cc(Br)ccc4c3)cc2)c1	11	–
COC(=O)c1cccc(-c2ccc(NC(=O)c3ccc4cc(N)ccc4c3)cc2)c1	31	–
COC(=O)c1cccc(-c2ccc(NS(=O)(=O)c3ccc4ccccc4c3)cc2)c1	16	–
COC(=O)c1ccc(-c2ccc(NS(=O)(=O)c3ccc4ccccc4c3)cc2)cc1	9.8	–
COc1cccc(-c2ccc(NS(=O)(=O)c3ccc4ccccc4c3)cc2)c1	31	–
COc1ccc2cc(S(=O)(=O)Nc3ccc(-c4ccccc4)cc3)ccc2c1	31	–
COC(=O)c1cccc(-c2ccc(NS(=O)(=O)c3ccc4cc(OC)ccc4c3)cc2)c1	–	IC50 (Plasminogen): > 62 µM; IC50 [2]: 26 µM; IC50 (Prothrombin): > 62 µM; IC50 [4]: 2.8 µM
COc1ccc2cc(S(=O)(=O)Nc3ccc(-c4cccc(C(N)=O)c4)cc3)ccc2c1	> 62	–
COc1ccc2cc(S(=O)(=O)Nc3ccc(-c4cccc(F)c4)cc3)ccc2c1	> 62	–
COc1ccc2cc(S(=O)(=O)Nc3ccc(-c4cccc(Cl)c4)cc3)ccc2c1	> 62	–
COc1cccc(-c2ccc(NS(=O)(=O)c3ccc4cc(OC)ccc4c3)cc2)c1	19	–
COc1ccc2cc(S(=O)(=O)Nc3ccc(-c4cccc([N+](=O)[O-])c4)cc3)ccc2c1	6.9	–
COc1ccc2cc(S(=O)(=O)Nc3ccc(-c4cccc(N)c4)cc3)ccc2c1	62	–
COC(=O)c1ccc(-c2ccc(NS(=O)(=O)c3ccc4cc(OC)ccc4c3)cc2)cc1	16	–
COc1ccc(-c2ccc(NS(=O)(=O)c3ccc4cc(OC)ccc4c3)cc2)cc1	23	–
COc1ccc2cc(S(=O)(=O)Nc3ccc(-c4ccc(OC)c(OC)c4)cc3)ccc2c1	8	–
COc1ccc(-c2ccc(NS(=O)(=O)c3ccc4cc(OC)ccc4c3)cc2OC)cc1	8	–
[H]/N=C(\N)c1ccc2cc(C(=O)Nc3ccc(CN)cc3)ccc2c1	–	IC50 (Plasminogen): > 62 µM; IC50 [2]: > 62 µM; IC50 (Prothrombin): > 62 µM
